ChEMBL document CHEMBL1142115, “Furanocembranoids from the stem bark of Croton oblongifolius” (J Nat Prod, 2007)
Values after ≈ are worked out from the molar mass of the structure shown.

How the values were obtained:
Type in all cases: cell-based
[1] = tested on: HepG2; assay: Cytotoxicity against human HepG2 cells by MTT assay
Method in brief: (§1)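 In vitro cytotoxicity by MTT colorimetric read-out on human tumor cultures: BT474 (breast carcinoma), CHAGO (lung carcinoma), Hep-G2 (hepatocarcinoma), KATO-3 (gastric carcinoma) and SW-620 (colon carcinoma). Each pure isolate was tested on all five lines.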

[2] = Cytotoxicity against human BT474 cells by MTT assay; details: BT-474; method in brief: as §1
[3] = Cytotoxicity against human CHAGO cells by MTT assay; method in brief: as §1
[4] = tested on: SW-620; assay: Cytotoxicity against human SW620 cells by MTT assay; method in brief: as §1
[5] = Cytotoxicity against human KATO3 cells by MTT assay; method in brief: as §1

SMILES	IC50 [1] [µg/mL]	IC50 [2] [µg/mL]	IC50 [3] [µg/mL]	IC50 [4] [µg/mL]	IC50 [5] [µg/mL]
C/C1=C\CC[C@](C)(O)/C=C/[C@H](C(C)C)CCc2coc(c2)C1 [FURANOCEMBRANOID 1]	5.6 (≈ 18.5 µM)	7.8 (≈ 25.8 µM)	7 (≈ 23.1 µM)	6.3 (≈ 20.8 µM)	5.9 (≈ 19.5 µM)
CC(C)[C@H]1/C=C/[C@@](C)(O)CC[C@@H]2O[C@@]2(C)Cc2cc(co2)CC1 [FURANOCEMBRANOID 2]	> 10	9.5 (≈ 29.8 µM)	> 10	9.9 (≈ 31.1 µM)	6.8 (≈ 21.4 µM)
CC(C)[C@H]1/C=C/[C@@](C)(O)CC[C@@H](O)[C@@](C)(O)Cc2cc(co2)CC1 [FURANOCEMBRANOID 3]	5.7 (≈ 16.9 µM)	9.6 (≈ 28.5 µM)	7.1 (≈ 21.1 µM)	5.6 (≈ 16.6 µM)	8.2 (≈ 24.4 µM)
CC(C)[C@H]1/C=C/[C@@](C)(O)CC[C@@H](O)[C@@](C)(O)C[C@H]2C=C(CC1)C(=O)O2 [FURANOCEMBRANOID 4]	6.1 (≈ 17.3 µM)	9.6 (≈ 27.2 µM)	9.3 (≈ 26.4 µM)	6 (≈ 17 µM)	8.1 (≈ 23 µM)
